Yeast growth inh: growth inhibitors of yeast BB579 in restrictive medium, primary screen, yeast lifespan-shortening project, S. cerevisiae | OD615, 48 h | inhibition, % at 10 µM | AID 804, 2007 | 0.51% of 140,000 active;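 active means inhibition above a set limit, 3 SD over the mean compound inhibition, cut at about 44% in these data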
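System: Saccharomyces cerevisiae DeaD strain BB579, replicative lifespan model yeast | Buffer or medium: Restrictive glucose-based CSMM-D medium | Times: 4 h preincubation and 48 h exposure at 30 °C | Detection: OD615 turbidity measurement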
Rad51 HR inh: human RAD51 strand exchange inhibitors, primary screen, biochemical, fluorescence | inhibition, % at 10 µM | hRad51 DNA strand exchange, fluorescence dequenching | DNA repair protein RAD51 homolog 1 (Homo sapiens), Q06609 | 0.085% of 200,000 active | AID 1385, 2008;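 active means inhibition above 40% at the single screening dose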;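 further: 0% = DMSO control wells and 100% = blanks with heterologous ssDNA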
Target sequence (Q06609 whole entry, looked up): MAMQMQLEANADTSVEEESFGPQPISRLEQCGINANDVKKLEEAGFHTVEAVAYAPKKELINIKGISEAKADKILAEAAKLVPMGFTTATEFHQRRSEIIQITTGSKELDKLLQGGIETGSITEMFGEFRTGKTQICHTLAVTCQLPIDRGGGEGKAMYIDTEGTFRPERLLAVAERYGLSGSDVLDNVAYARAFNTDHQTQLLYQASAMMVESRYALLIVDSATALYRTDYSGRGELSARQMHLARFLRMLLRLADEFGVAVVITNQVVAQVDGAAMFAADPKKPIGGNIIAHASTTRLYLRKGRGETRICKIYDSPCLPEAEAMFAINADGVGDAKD
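System: hRad51 filaments on single-stranded DNA; reagent: Fluorescein- and BHQ1-tagged 47-mer duplex; compound dosing: one concentration, 10 µM final; timing: filaments 15 min 37 °C, then compound 30 min; measured by: fluorescein emission 520 nm, excitation 485 nm; benchmarks: per-plate controls and blanks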
Efa HMGR inh: inhibitors of E. faecalis class II HMGR, primary screen, biochemical, Enterococcus faecalis. purified E. faecalis HMGR, NADPH absorbance 340 nm kinetic. HMG-CoA reductase (Enterococcus faecalis, mvaE). 0.41% of 190,000 active. inhibition, % at 10 µM;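 active means inhibition above a set limit, the median over all tested compounds plus 3 SD, cut at about 9.5% in these data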;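 further: enzyme runs in reverse so mevalonate oxidation gives rising NADPH absorbance; 0% = complete reaction with DMSO and 100% = background rate lacking mevalonate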
Measles CPE: compounds protecting cells from measles virus cytopathic effect, primary screen, measles RdRp inhibitor project, single point, MLSMR library, absorbance. Measles virus-infected cells, CPE protection. protection (pct of control), % at 4 µM. 1.5% of 140,000 active. AID 841, 2007; in the data active means protection mostly above about 24%, no sharp cut-off; inactive means mostly below about 26%
Yeast life ext: compounds extending yeast replicative lifespan, primary screen, S. cerevisiae, OD615; S. cerevisiae growth with nicotinamide; deaD strain in restrictive glucose medium; inhibition of the nicotinamide effect, % at 10 µM; 0.68% of 130,000 active;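 active means inhibition above a set limit, placed 3 SD over the median of all compounds, cut at about 26% in these data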;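 further: 0% = nicotinamide-treated wells and 100% = cells grown without nicotinamide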
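System: DeaD-strain S. cerevisiae / Buffer or medium: CSMM-D, restrictive glucose (dextrose) synthetic minimal medium / Probe or stimulus: nicotinamide, 1.5 mM, co-present with compound / Compound: one concentration, 10 µM, DMSO 0.25% / Incubation: 48 h compound exposure at 30 °C, humidified / Technique: optical density (absorbance) at 615 nm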
Arbovirus inh: antivirals against arbovirus infection, primary screen, cell-based, full library, 10K replicate subset; AID 1251, 2008; arbovirus infection cell-based antiviral screen; inhibition, % at 10 µM; 0.37% of 200,000 active; in the data active means inhibition above about 30%
The depositor's hits bear a star; . = no result shown. A selection: hits, their analogues and other compounds. The true share with any hit is near 2.4%.

SMILES	Yeast growth inh	Rad51 HR inh	Efa HMGR inh	Measles CPE	Yeast life ext	Arbovirus inh
CCc1ccc(C(=O)/C=C/c2ccc([N+](=O)[O-])o2)cc1	-59	-27	-1	1	46*	-31
CCOC1=C/C(=C/c2c(N)n3nc(-c4ccccc4)sc3nc2=O)C=CC1=O	.	-99	-4	.	.	33*
CC(=O)NCCCNc1ccc([N+](=O)[O-])cc1	-41	.	-6	6	2	4
C=C(C)COc1ccc(-c2[nH]ncc2-c2ccc(Br)cc2)c(O)c1	69*	.	-5	8	-7	-31
CC(C)NS(=O)(=O)c1ccc(Oc2ncc(C(F)(F)F)cc2Cl)cc1	18	-10	-5	8	-11	-3
CN1CCN(C(=S)c2ccc([N+](=O)[O-])cc2)CC1	13	-2	-1	35	1	1
O=C(CN1C(=O)c2ccccc2S1(=O)=O)c1ccc(F)cc1	.	18	.	.	.	.
C/C(=N\NC(=O)c1ccccc1C)c1ccc(NC(=O)c2cccs2)cc1	-18	.	-2	2	-14	82*
COc1ccc(N2C(=O)CC(NCc3ccncc3)C2=O)cc1 (configuration not stated)	-47	-2	-4	45*	21	8
COC(=O)c1sc2nc(C)c([N+](=O)[O-])c(C)c2c1N	-1	4	0	4	-6	6
Nc1nc(-c2ccccc2)c(-c2ccccc2)s1	-24	-2	0	5	-16	0
CCOc1ccc(-c2[nH]ncc2Oc2ccccc2OC)c(O)c1	-16	-15	2	12	-12	-23
S=C(Nc1ccc2cn[nH]c2c1)Nc1ccc(Cl)cc1Cl	.	5	8	.	.	12
O=C(NCc1ccc(Cl)cc1)c1ccccc1CCc1ccccc1	-9	4	-1	4	41*	1
Cc1cc(NC(=O)C2CC2)ncc1NC(=O)C12CC3CC(CC(C3)C1)C2	-31	-1	-5	9	29*	4
O=C(Nc1ccc(-c2nc3cc(NC(=O)c4cccs4)ccc3o2)cc1)c1cccs1	-35	-4	-4	13	-11	-10
O=C1CC(C(=O)Nc2cccc(F)c2)n2ncnc2N1 (configuration not stated)	.	0	-11	.	.	5
Cc1ccc2nc(-c3ccccc3Cl)cc(C(=O)Nc3cc(C)on3)c2c1	-11	-23	-4	9	-18	34*
Nc1cc(N)nc(SCC(=O)NCC2CCCO2)n1 (configuration not stated)	-8	4	-2	31*	-14	7
O=C(NC(=S)NNC(=O)c1cccs1)c1ccco1	-16	.	1	2	29*	-22
CCOC(=O)c1ccc2c(c1)[n+](CC)c(C)n2-c1ccccc1	.	-3	-7	.	.	6
O=c1cc(-c2ccccc2)nc(SCc2ccccc2F)[nH]1	.	-1	-2	.	.	0
Clc1nc(CN2CCOCC2)nc2sc3c(c12)CCC3	.	1	2	.	.	5
O=C(/C=C/c1ccccc1Cl)Nn1cnc2ccccc2c1=O	-24	6	-1	31	3	-17
CC(C)(C)c1ccc(C(=O)CS(=O)(=O)c2ccccc2)cc1	-10	0	-3	48*	-13	1
COc1ccc(S(=O)(=O)N(NC2=NS(=O)(=O)c3ccccc32)C(=O)C(C)C)cc1	.	7	11*	.	.	7
O=C(CCC(=O)OCc1ccc(C(=O)Oc2ccccc2)cc1)Nc1cccc2ccccc12	-70	1	4	79*	7	1
O/N=C(\c1ccc(Cl)cc1Cl)c1ncc(C(F)(F)F)cc1Cl	-35	-5	5	3	1	-45
COc1ccccc1C(=O)NCCCNc1ccc([N+](=O)[O-])cc1	-17	-1	0	27*	-5	-4

Compound activity as filed in PubChem.
